The target in one assay is T1, OR1D2 (Homo sapiens) (UniProt P34982).
T1 sequence (whole entry): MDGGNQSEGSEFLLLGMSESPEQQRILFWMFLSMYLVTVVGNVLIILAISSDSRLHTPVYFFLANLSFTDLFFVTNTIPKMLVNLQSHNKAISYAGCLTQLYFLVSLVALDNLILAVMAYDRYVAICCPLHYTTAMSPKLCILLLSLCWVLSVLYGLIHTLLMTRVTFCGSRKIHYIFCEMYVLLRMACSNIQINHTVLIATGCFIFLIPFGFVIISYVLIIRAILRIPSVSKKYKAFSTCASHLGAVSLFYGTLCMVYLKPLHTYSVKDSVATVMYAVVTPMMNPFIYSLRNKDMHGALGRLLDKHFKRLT
Conditions: stereoisomer not certain. The gist of the method:
(§1)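 Whether a receptor–molecule pair is responsive (active) rests on the original authors' judgment that its measured signal was statistically different from baseline. Pairs without that judgment are non-responsive (inactive). Sources used varied assay methods, commonly transient luciferase assays in mammalian cell lines.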
As to `CCC1OC(C)=C(O)C1=O` (centres undefined), the “odorant receptor agonist call” value is “inactive”.
Still for that read-out and setting: with `CCc1ccc(CC(C)(C)C=O)cc1` the entry was “active”.
In the case of `O=CCCCCc1ccccc1`, the “odorant receptor agonist call” value was “inactive”.
Still for that read-out and setting: under `COc1ccc(CC(C)C=O)cc1` (centres undefined) stands “active”.

In a further assay the target is T2, OR1D4 (Homo sapiens) (UniProt P47884).
T2 sequence (whole entry): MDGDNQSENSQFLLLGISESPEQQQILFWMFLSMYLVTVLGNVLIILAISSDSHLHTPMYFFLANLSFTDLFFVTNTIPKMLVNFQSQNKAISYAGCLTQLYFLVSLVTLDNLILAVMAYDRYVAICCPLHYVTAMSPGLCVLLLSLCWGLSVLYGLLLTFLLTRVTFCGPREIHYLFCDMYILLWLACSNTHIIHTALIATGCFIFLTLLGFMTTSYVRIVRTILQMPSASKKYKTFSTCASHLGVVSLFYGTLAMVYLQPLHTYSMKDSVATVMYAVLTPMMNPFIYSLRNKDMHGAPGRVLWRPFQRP
Conditions: stereoisomer not certain. In short, it runs like this:
as §1
For `CC1CCCCCCCCCCCCC(=O)C1` (centres undefined), the “odorant receptor agonist call” value was “inactive”.
Regarding `CC(CO)CS` (centres undefined), the “odorant receptor agonist call” value is “inactive”.
The same measure, in the same setting: with `CCC(S)C(C)CO` (centres undefined) the entry was “inactive”.
For `CCCCCC(=O)C(C)C(C)=O` (centres undefined), the “odorant receptor agonist call” value was “inactive”.
Still for that read-out and setting: with `CCCCC(S)C(C)CO` (centres undefined) the entry was “inactive”.
On the same count and under the same terms, with `CCCCCC(S)C(C)CO` (centres undefined) the entry was “inactive”; with `CC(=O)c1c(C)c([N+](=O)[O-])c(C(C)(C)C)c([N+](=O)[O-])c1C`, “inactive”.

The next assay has as its target T3, OR1D5 (Homo sapiens) (UniProt P58170).
T3 sequence (whole entry): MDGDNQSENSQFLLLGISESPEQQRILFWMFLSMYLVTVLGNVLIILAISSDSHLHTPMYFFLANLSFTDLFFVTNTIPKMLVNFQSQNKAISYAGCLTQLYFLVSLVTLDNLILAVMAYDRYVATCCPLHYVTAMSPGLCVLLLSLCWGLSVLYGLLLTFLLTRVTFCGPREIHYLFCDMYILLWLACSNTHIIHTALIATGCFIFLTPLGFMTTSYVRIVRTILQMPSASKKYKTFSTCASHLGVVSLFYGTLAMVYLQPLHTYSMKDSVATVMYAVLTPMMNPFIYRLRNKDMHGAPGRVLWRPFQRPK
Conditions: stereoisomer not certain. In short, it runs like this: as §1
Consider `CC1=C(O)C(=O)C(C)O1` (centres undefined), for which the “odorant receptor agonist call” value was “inactive”.
Still for that read-out and setting: with `CC1CCCCCCCCCCCCC(=O)C1` (centres undefined) the entry was “inactive”; with `CCC1OC(=O)C(O)=C1C` (centres undefined), “inactive”; with `CC1=C(O)C(=O)OC1C` (centres undefined), “inactive”.
The same measure, in the same setting: under `CC(CO)CS` (centres undefined) stands “inactive”.
Same read-out and setting: with `CCC(S)C(C)CO` (centres undefined) the entry was “inactive”; with `CCCC(S)CCOC(C)=O` (centres undefined), “inactive”.
For the compound `CCCCCC(=O)C(C)C(C)=O` (centres undefined), the “odorant receptor agonist call” value was “inactive”.
The same measure, in the same setting: with `Cc1cnc(C)c(C)n1` the entry was “inactive”.
The same measure, in the same setting: with `CCCCC(S)C(C)CO` (centres undefined) the entry was “inactive”.
On the same count and under the same terms, under `CCCCCCC=CCCC=O` stands “inactive”.
For the compound `CC1=NC(C)C(C)S1` (centres undefined), the “odorant receptor agonist call” value was “inactive”.
Still for that read-out and setting: with `CCCCCC(S)C(C)CO` (centres undefined) the entry was “inactive”.
The same measure, in the same setting: under `CCC1OC(C)=C(O)C1=O` (centres undefined) stands “inactive”; under `CC(=O)c1c(C)c([N+](=O)[O-])c(C(C)(C)C)c([N+](=O)[O-])c1C`, “inactive”.

The target in the next assay is T4, OR1E1 (Homo sapiens) (UniProt P30953).
T4 sequence (whole entry): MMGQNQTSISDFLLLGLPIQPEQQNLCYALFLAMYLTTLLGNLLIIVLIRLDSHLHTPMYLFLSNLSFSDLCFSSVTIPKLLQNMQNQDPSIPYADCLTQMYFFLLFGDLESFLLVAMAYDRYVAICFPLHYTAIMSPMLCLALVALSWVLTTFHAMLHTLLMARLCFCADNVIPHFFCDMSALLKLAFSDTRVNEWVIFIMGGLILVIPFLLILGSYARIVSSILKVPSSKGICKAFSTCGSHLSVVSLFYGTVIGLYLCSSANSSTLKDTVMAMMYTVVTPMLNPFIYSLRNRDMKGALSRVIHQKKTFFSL
Conditions: stereoisomer not certain. The gist of the method: as §1
For `CC1=C(O)C(=O)C(C)O1` (centres undefined), the “odorant receptor agonist call” value is “inactive”.
As to `CCC1OC(=O)C(O)=C1C` (centres undefined), the “odorant receptor agonist call” value is “inactive”.
As for `CC1=C(O)C(=O)OC1C` (centres undefined), the “odorant receptor agonist call” value was “inactive”.
On the same count and under the same terms, under `CC(CO)CS` (centres undefined) stands “inactive”; under `CCC(S)C(C)CO` (centres undefined), “inactive”.
For `CCCC(S)CCOC(C)=O` (centres undefined), the “odorant receptor agonist call” value is “inactive”.
In the case of `CCCCCC(=O)C(C)C(C)=O` (centres undefined), the “odorant receptor agonist call” value is “inactive”.
For the compound `Cc1cnc(C)c(C)n1`, the “odorant receptor agonist call” value is “inactive”.
On to `CCCCC(S)C(C)CO` (centres undefined), for which the “odorant receptor agonist call” value is “inactive”.
Regarding `CCCCCCC=CCCC=O`, the “odorant receptor agonist call” value is “inactive”.
Regarding `CC1=NC(C)C(C)S1` (centres undefined), the “odorant receptor agonist call” value was “inactive”.
As to `CCCCCC(S)C(C)CO` (centres undefined), the “odorant receptor agonist call” value is “inactive”.
With `CCC1OC(C)=C(O)C1=O` (centres undefined), the “odorant receptor agonist call” value was “inactive”.

The target in the next assay is T5, OR1E2 (Homo sapiens) (UniProt P47887).
T5 sequence (whole entry): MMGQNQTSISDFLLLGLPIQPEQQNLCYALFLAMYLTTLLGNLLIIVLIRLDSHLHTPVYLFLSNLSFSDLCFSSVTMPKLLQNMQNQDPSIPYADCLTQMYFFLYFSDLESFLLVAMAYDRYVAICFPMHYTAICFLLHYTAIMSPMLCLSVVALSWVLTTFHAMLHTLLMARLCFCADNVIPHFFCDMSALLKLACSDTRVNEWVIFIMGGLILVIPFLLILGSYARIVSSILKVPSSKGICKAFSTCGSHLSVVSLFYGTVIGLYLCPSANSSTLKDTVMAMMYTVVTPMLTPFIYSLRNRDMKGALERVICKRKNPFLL
Conditions: stereoisomer not certain. The gist of the method:
as §1
On to `CC1=C(O)C(=O)C(C)O1` (centres undefined), for which the “odorant receptor agonist call” value is “inactive”.
On the same count and under the same terms, under `CC1CCCCCCCCCCCCC(=O)C1` (centres undefined) stands “inactive”; under `CCC1OC(=O)C(O)=C1C` (centres undefined), “inactive”; under `CC1=C(O)C(=O)OC1C` (centres undefined), “inactive”.
The same measure, in the same setting: under `CC(CO)CS` (centres undefined) stands “inactive”.
Same read-out and setting: with `CCC(S)C(C)CO` (centres undefined) the entry was “inactive”.
`CCCC(S)CCOC(C)=O` (centres undefined): the “odorant receptor agonist call” value is “inactive”.
On to `CCCCCC(=O)C(C)C(C)=O` (centres undefined), for which the “odorant receptor agonist call” value was “inactive”.
`Cc1cnc(C)c(C)n1`: the “odorant receptor agonist call” value is “inactive”.
Turning to `CCCCC(S)C(C)CO` (centres undefined), the “odorant receptor agonist call” value is “inactive”.
On the same count and under the same terms, under `CCCCCCC=CCCC=O` stands “inactive”.
`CC1=NC(C)C(C)S1` (centres undefined): the “odorant receptor agonist call” value was “inactive”.
Same read-out and setting: under `CCCCCC(S)C(C)CO` (centres undefined) stands “inactive”.
With `CCC1OC(C)=C(O)C1=O` (centres undefined), the “odorant receptor agonist call” value is “inactive”.
The same measure, in the same setting: under `CC(=O)c1c(C)c([N+](=O)[O-])c(C(C)(C)C)c([N+](=O)[O-])c1C` stands “inactive”.

Values taken from the M2OR odorant receptor database.
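Also: active if original authors judged signal statistically different from baseline.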
